From ChEMBL document CHEMBL4334451, “Natural Alkaloid Berberine Activity against Pseudomonas aeruginosa MexXY-Mediated Aminoglycoside Resistance: In Silico and in Vitro Studies” (J Nat Prod, 2019)
Calls of active or inactive are those of the source. No cut-off for these calls is given here.

Tests used:
[1] = molecular target: T1, MexXY/OprM (Pseudomonas aeruginosa (strain ATCC 15692 / DSM 22644 / CIP 104116 / JCM14847 / LMG 12228 / 1C / PRS 101 / PAO1)) (UniProt Q51487+Q9ZNG9+Q9ZNG8); assay: Inhibition of MexXY/OPRM in Pseudomonas aeruginosa C67 assessed as reduction in bacterial resistance to tobramycin by measuring tobramycin MIC at 80 ug/ml incubated for 24 to 48 hrs by broth microdilution method (reference value: 16 ug/ml); type: protein-complex assay
[2] = molecular target: T1, MexXY/OprM (Pseudomonas aeruginosa (strain ATCC 15692 / DSM 22644 / CIP 104116 / JCM14847 / LMG 12228 / 1C / PRS 101 / PAO1)); assay: Inhibition of MexXY/OPRM in Pseudomonas aeruginosa C25 assessed as reduction in bacterial resistance to tobramycin by measuring tobramycin MIC at 80 ug/ml incubated for 24 to 48 hrs by broth microdilution method (reference value: 16 ug/ml); type: protein-complex assay
[3] = molecular target: T1, MexXY/OprM (Pseudomonas aeruginosa (strain ATCC 15692 / DSM 22644 / CIP 104116 / JCM14847 / LMG 12228 / 1C / PRS 101 / PAO1)); assay: Inhibition of MexXY/OPRM in Pseudomonas aeruginosa C25 assessed as reduction in bacterial resistance to tobramycin by measuring fold reduction in tobramycin MIC at 80 ug/ml incubated for 24 to 48 hrs by broth microdilution method; type: protein-complex assay
[4] = molecular target: T1, MexXY/OprM (Pseudomonas aeruginosa (strain ATCC 15692 / DSM 22644 / CIP 104116 / JCM14847 / LMG 12228 / 1C / PRS 101 / PAO1)); assay: Inhibition of MexXY/OPRM in Pseudomonas aeruginosa C83 assessed as reduction in bacterial resistance to tobramycin by measuring fold reduction in tobramycin MIC at 80 ug/ml incubated for 24 to 48 hrs by broth microdilution method; type: protein-complex assay
[5] = molecular target: T1, MexXY/OprM (Pseudomonas aeruginosa (strain ATCC 15692 / DSM 22644 / CIP 104116 / JCM14847 / LMG 12228 / 1C / PRS 101 / PAO1)); assay: Inhibition of MexXY/OPRM in Pseudomonas aeruginosa C54 assessed as bacterial growth up to 320 ug/ml incubated for 24 to 48 hrs by broth microdilution method; type: protein-complex assay
Procedure, shortened: (§1)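 Broth microdilution following CLSI guidelines, with P. aeruginosa ATCC 27853 as reference strain. Berberine was tested at 2-fold concentrations from 10 to 320 µg/ml, dissolved in 50% DMSO/50% methanol, with the top concentration set to keep final DMSO close to 1%. Plates were incubated at 37°C and read for visible growth at 24 and 48 h.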

[6] = molecular target: T1, MexXY/OprM (Pseudomonas aeruginosa (strain ATCC 15692 / DSM 22644 / CIP 104116 / JCM14847 / LMG 12228 / 1C / PRS 101 / PAO1)); assay: Inhibition of MexXY/OPRM in Pseudomonas aeruginosa C70 assessed as reduction in bacterial resistance to tobramycin by measuring tobramycin MIC at 80 ug/ml incubated for 24 to 48 hrs by broth microdilution method (reference value: 32 ug/ml); type: protein-complex assay
[7] = molecular target: T1, MexXY/OprM (Pseudomonas aeruginosa (strain ATCC 15692 / DSM 22644 / CIP 104116 / JCM14847 / LMG 12228 / 1C / PRS 101 / PAO1)); assay: Inhibition of MexXY/OPRM in Pseudomonas aeruginosa C61 assessed as reduction in bacterial resistance to tobramycin by measuring tobramycin MIC at 80 ug/ml incubated for 24 to 48 hrs by broth microdilution method (reference value: 64 ug/ml); type: protein-complex assay
[8] = molecular target: T1, MexXY/OprM (Pseudomonas aeruginosa (strain ATCC 15692 / DSM 22644 / CIP 104116 / JCM14847 / LMG 12228 / 1C / PRS 101 / PAO1)); assay: Inhibition of MexXY/OPRM in Pseudomonas aeruginosa AR51 assessed as reduction in bacterial resistance to tobramycin by measuring tobramycin MIC at 80 ug/ml incubated for 24 to 48 hrs by broth microdilution method (reference value: 16 ug/ml); type: protein-complex assay
[9] = molecular target: T1, MexXY/OprM (Pseudomonas aeruginosa (strain ATCC 15692 / DSM 22644 / CIP 104116 / JCM14847 / LMG 12228 / 1C / PRS 101 / PAO1)); assay: Inhibition of MexXY/OPRM in Pseudomonas aeruginosa AR48 assessed as bacterial growth up to 320 ug/ml incubated for 24 to 48 hrs by broth microdilution method; type: protein-complex assay; procedure, shortened: as §1
[10] = molecular target: T1, MexXY/OprM (Pseudomonas aeruginosa (strain ATCC 15692 / DSM 22644 / CIP 104116 / JCM14847 / LMG 12228 / 1C / PRS 101 / PAO1)); assay: Inhibition of MexXY/OPRM in Pseudomonas aeruginosa C104 assessed as reduction in bacterial resistance to tobramycin by measuring fold reduction in tobramycin MIC at 80 ug/ml incubated for 24 to 48 hrs by broth microdilution method; type: protein-complex assay
[11] = molecular target: T1, MexXY/OprM (Pseudomonas aeruginosa (strain ATCC 15692 / DSM 22644 / CIP 104116 / JCM14847 / LMG 12228 / 1C / PRS 101 / PAO1)); assay: Inhibition of MexXY/OPRM in Pseudomonas aeruginosa C52 assessed as reduction in bacterial resistance to tobramycin by measuring tobramycin MIC at 80 ug/ml incubated for 24 to 48 hrs by broth microdilution method (reference value: >128 ug/ml); type: protein-complex assay
[12] = molecular target: T1, MexXY/OprM (Pseudomonas aeruginosa (strain ATCC 15692 / DSM 22644 / CIP 104116 / JCM14847 / LMG 12228 / 1C / PRS 101 / PAO1)); assay: Inhibition of MexXY/OPRM in Pseudomonas aeruginosa C98 assessed as bacterial growth up to 320 ug/ml incubated for 24 to 48 hrs by broth microdilution method; type: protein-complex assay
Procedure, shortened: (§2)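 Broth microdilution per CLSI, with P. aeruginosa ATCC 27853 as reference strain, in 2-fold dilution series. Plates were incubated at 37°C and read for visible growth at 24 and 48 h. Berberine stock was in 50% DMSO/50% methanol, with final DMSO kept near 1%. Berberine was tested at 10–320 µg/ml, alone or at a fixed level with serial tobramycin.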

[13] = molecular target: T1, MexXY/OprM (Pseudomonas aeruginosa (strain ATCC 15692 / DSM 22644 / CIP 104116 / JCM14847 / LMG 12228 / 1C / PRS 101 / PAO1)); assay: Inhibition of MexXY/OPRM in Pseudomonas aeruginosa C89 assessed as bacterial growth up to 320 ug/ml incubated for 24 to 48 hrs by broth microdilution method; type: protein-complex assay; procedure, shortened: as §2
[14] = molecular target: T1, MexXY/OprM (Pseudomonas aeruginosa (strain ATCC 15692 / DSM 22644 / CIP 104116 / JCM14847 / LMG 12228 / 1C / PRS 101 / PAO1)); assay: Inhibition of MexXY/OPRM in Pseudomonas aeruginosa C6 assessed as reduction in bacterial resistance to tobramycin by measuring fold reduction in tobramycin MIC at 80 ug/ml incubated for 24 to 48 hrs by broth microdilution method; type: protein-complex assay
[15] = molecular target: T1, MexXY/OprM (Pseudomonas aeruginosa (strain ATCC 15692 / DSM 22644 / CIP 104116 / JCM14847 / LMG 12228 / 1C / PRS 101 / PAO1)); assay: Inhibition of MexXY/OPRM in Pseudomonas aeruginosa C93 assessed as bacterial growth up to 320 ug/ml incubated for 24 to 48 hrs by broth microdilution method; type: protein-complex assay; procedure, shortened: as §2
[16] = molecular target: T1, MexXY/OprM (Pseudomonas aeruginosa (strain ATCC 15692 / DSM 22644 / CIP 104116 / JCM14847 / LMG 12228 / 1C / PRS 101 / PAO1)); assay: Inhibition of MexXY/OPRM in Pseudomonas aeruginosa C84 assessed as reduction in bacterial resistance to tobramycin by measuring tobramycin MIC at 80 ug/ml incubated for 24 to 48 hrs by broth microdilution method (reference value: 0.5 ug/ml); type: protein-complex assay; procedure, shortened: as §2
[17] = molecular target: T1, MexXY/OprM (Pseudomonas aeruginosa (strain ATCC 15692 / DSM 22644 / CIP 104116 / JCM14847 / LMG 12228 / 1C / PRS 101 / PAO1)); assay: Inhibition of MexXY/OPRM in Pseudomonas aeruginosa C31 assessed as reduction in bacterial resistance to tobramycin by measuring tobramycin MIC at 80 ug/ml incubated for 24 to 48 hrs by broth microdilution method (reference value: 8 ug/ml); type: protein-complex assay
[18] = molecular target: T1, MexXY/OprM (Pseudomonas aeruginosa (strain ATCC 15692 / DSM 22644 / CIP 104116 / JCM14847 / LMG 12228 / 1C / PRS 101 / PAO1)); assay: Inhibition of MexXY/OPRM in Pseudomonas aeruginosa PA14 assessed as reduction in bacterial resistance to tobramycin by measuring tobramycin MIC at 80 ug/ml incubated for 24 to 48 hrs by broth microdilution method (reference value: 0.125 ug/ml); type: protein-complex assay; procedure, shortened: as §2
[19] = molecular target: T1, MexXY/OprM (Pseudomonas aeruginosa (strain ATCC 15692 / DSM 22644 / CIP 104116 / JCM14847 / LMG 12228 / 1C / PRS 101 / PAO1)); assay: Inhibition of MexXY/OPRM in Pseudomonas aeruginosa PA14 assessed as bacterial growth up to 320 ug/ml incubated for 24 to 48 hrs by broth microdilution method; type: protein-complex assay; procedure, shortened: as §2
[20] = molecular target: T1, MexXY/OprM (Pseudomonas aeruginosa (strain ATCC 15692 / DSM 22644 / CIP 104116 / JCM14847 / LMG 12228 / 1C / PRS 101 / PAO1)); assay: Inhibition of MexXY/OPRM in Pseudomonas aeruginosa C86 assessed as reduction in bacterial resistance to tobramycin by measuring fold reduction in tobramycin MIC at 80 ug/ml incubated for 24 to 48 hrs by broth microdilution method; type: protein-complex assay
Procedure, shortened: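 Tobramycin MIC by CLSI broth microdilution at 37°C, read at 24 and 48 h, with and without a fixed berberine concentration selected from checkerboard assays. Berberine stock was in 50% DMSO/50% methanol, final DMSO about 1%. A 2-fold decrease in tobramycin MIC was scored as synergy.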

[21] = molecular target: T1, MexXY/OprM (Pseudomonas aeruginosa (strain ATCC 15692 / DSM 22644 / CIP 104116 / JCM14847 / LMG 12228 / 1C / PRS 101 / PAO1)); assay: Inhibition of MexXY/OPRM in Pseudomonas aeruginosa C61 assessed as reduction in bacterial resistance to tobramycin by measuring fold reduction in tobramycin MIC at 80 ug/ml incubated for 24 to 48 hrs by broth microdilution method; type: protein-complex assay
[22] = molecular target: T1, MexXY/OprM (Pseudomonas aeruginosa (strain ATCC 15692 / DSM 22644 / CIP 104116 / JCM14847 / LMG 12228 / 1C / PRS 101 / PAO1)); assay: Inhibition of MexXY/OPRM in Pseudomonas aeruginosa AR61 assessed as bacterial growth up to 320 ug/ml incubated for 24 to 48 hrs by broth microdilution method; type: protein-complex assay; procedure, shortened: as §1
Erythrocyte = assay: Hemolytic activity in human RBC at 10 to 320 ug/ml incubated for 1 hr by spectrophotometry; type: ADME, cell-based
Procedure, shortened: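 Fresh heparinized human blood diluted in PBS pH 7.4, washed 3x, resuspended to ~20 vol%. Erythrocyte suspension mixed 1:1 with 1:2 serial berberine dilutions in PBS. PBS served as negative control, 0.2 vol% Triton X-100 as positive control.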

## COc1ccc2cc3[n+](cc2c1OC)CCc1cc2c(cc1-3)OCO2 [BERBERINE]
[1]
  MIC: 16 µg/mL
[2]
  MIC: 1 µg/mL
[3]
  fold change (FC): 16
[4]
  fold change (FC): > 2
[5]
  inhibition: inactive
[6]
  MIC: 8 µg/mL
[7]
  MIC: 16 µg/mL
[8]
  MIC: 8 µg/mL
[9]
  inhibition: inactive
[10]
  fold change (FC): > 2
[11]
  MIC: 128 µg/mL
[12]
  inhibition: inactive
[13]
  inhibition: inactive
[14]
  fold change (FC): > 2
[15]
  inhibition: inactive
[16]
  MIC: 0.125 µg/mL
[17]
  MIC: 8 µg/mL
[18]
  MIC: 0.125 µg/mL
[19]
  inhibition: inactive
[20]
  fold change (FC): > 2
[21]
  fold change (FC): > 2
[22]
  inhibition: inactive
Erythrocyte
  Activity: Non-Toxic
